The list is not random: actives were taken first. Their share in the collection is about 2.2%.
NR2E3 ag-1 = inhibitors of NR2E3-RetCOR corepressor binding, primary screen, NR2E3 agonist project, biochemical, TR-FRET, GST-NR2E3, biotin-RetCOR; Photoreceptor-specific nuclear receptor (Homo sapiens), Q9Y5X4; 1536-well; inhibition of corepressor binding, % at 4.78 µM; 320,000 tested, 0.12% active;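 active = percent inhibition above the cutoff of mean plus 3 SD of all tested compounds, set per screening campaign, cut at about 20% in these data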
Target sequence (Q9Y5X4 whole entry, looked up): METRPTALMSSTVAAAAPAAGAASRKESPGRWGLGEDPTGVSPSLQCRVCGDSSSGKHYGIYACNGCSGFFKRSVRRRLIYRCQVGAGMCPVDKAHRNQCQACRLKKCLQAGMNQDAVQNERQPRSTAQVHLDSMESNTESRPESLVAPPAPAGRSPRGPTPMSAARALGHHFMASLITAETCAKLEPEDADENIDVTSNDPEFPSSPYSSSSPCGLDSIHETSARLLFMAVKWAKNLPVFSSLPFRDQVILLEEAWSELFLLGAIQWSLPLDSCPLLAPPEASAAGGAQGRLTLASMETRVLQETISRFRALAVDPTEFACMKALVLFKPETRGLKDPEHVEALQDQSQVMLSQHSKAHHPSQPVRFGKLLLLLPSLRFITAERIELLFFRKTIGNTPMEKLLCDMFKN
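Test system: GST-NR2E3 and biotin-RetCOR proteins | Quantity: 1.35 nM GST-tagged NR2E3 final | Medium: Tris pH 7.5 | Also added: 7 nM biotin-RetCOR | Dosing: Compound at 4.8 µM, single dose | Timing: 5 h at 4 °C | Detection: Time-resolved FRET | Read-out basis: Percent inhibition | Benchmarks: Biotin wells as high control, 0.6% DMSO wells as low control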
Jurkat NFkB inh = inhibitors of induced NF-kB luciferase reporter, primary screen, TCR NF-kB activation inhibitor project, cell-based, luminescence, uHTS | inhibition, % at 4 µM | Jurkat, PMA/ionomycin-induced NF-kB luciferase reporter | 330,000 tested, 0.53% active; in the data active = inhibition above about 50%
NR2E3 ag-2 = NR2E3 agonists in two-hybrid cells, primary screen, cell-based, luminescence, CHO-S, Gal4-NCOR/VP16-NR2E3; Photoreceptor-specific nuclear receptor (Homo sapiens), Q9Y5X4; luciferase; inhibition of corepressor binding, % at 3.98 µM; 360,000 tested, 0.35% active; AID 602229, 2012;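 active = inhibition above the mean of all tested compounds plus 3 SD, cut at about 70% in these data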;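 note: higher means lower luciferase signal from less NR2E3 corepressor binding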
697 NFkB inh = inhibitors of PMA/ionomycin-induced NF-kB reporter, 697 cells, primary screen, B-cell NF-kB inhibitor project, cell-based, luminescence, uHTS. 697 B-cell NF-kB luciferase reporter, 16 h. inhibition, % at 4 µM. 330,000 tested, 0.33% active; in the data active = inhibition above about 35%
miR-122 sensor = miR-122 Renilla sensor signal increase in Huh7, primary screen, miR-122 inhibitor project, cell-based, single point, plate reader. Huh7 miR-122 Renilla luciferase sensor, 48 h; neutral wells = 0, positive control = 100. activation (reporter increase), % at 12.5 µM. 340,000 tested, 0.3% active;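 active = mean replicate activation score at least 90 and every replicate individually at or above 90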;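 note: higher luciferase means less miR-122 activity so hits act as miR-122 inhibitors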
FGF22 binding = binders of human FGF22 protein, primary screen, FGF22 synaptogenesis inhibitor project, biophysical, thermal shift, single point. Fibroblast growth factor 22 (Homo sapiens), Q9HCT0. recombinant FGF22 thermal shift, SYPRO orange fluorescence; percent of sucrose octasulfate shift, DMSO zero. activity (Tm shift, normalised), % at 9.99 µM. 340,000 tested, 1.5% active;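 active = mean Tm shift, scaled 0 neutral to 100 positive control, at about 1.3% or above, every replicate too, limit read from the data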
Target sequence (Q9HCT0 whole entry, looked up): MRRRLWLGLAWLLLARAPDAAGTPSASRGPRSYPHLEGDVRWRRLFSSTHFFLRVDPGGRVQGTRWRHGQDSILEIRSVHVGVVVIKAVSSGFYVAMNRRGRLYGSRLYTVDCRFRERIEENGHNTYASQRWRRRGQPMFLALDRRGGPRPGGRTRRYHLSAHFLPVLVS
NR2E3 ag conf = NR2E3 agonist confirmation in cells, cell-based, luminescence, CHO-S two-hybrid | shares compounds with NR2E3 ag-2 | CHO-S mammalian two-hybrid NR2E3-NCOR, luciferase luminescence | 2,300 tested, 51% active | inhibition, % at 3.98 µM;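 active = average inhibition above a cutoff equal to the mean inhibition of all tested compounds plus one SD, cut at about 70% in these data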
GAL4-VP16 luc = GAL4-VP16 reporter modulators, confirmation, counter-screen for NR2E3 agonist project, cell-based, luminescence, CHO-S, high throughput | shares compounds with NR2E3 ag-2 | CHO-S GAL4-VP16 luciferase reporter | inhibition, % at 3.98 µM | 2,300 tested, 29% active | AID 624379, 2012;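 active = mean inhibition above a cutoff equal to the average over all tested compounds plus one standard deviation, cut at about 70% in these data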;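 note: luciferase from a UAS reporter driven by GAL4-VP16 transactivation; higher means less reporter light so more repression of VP16 activity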
Hits are given with their value; – = inactive; · = no result given.

SMILES	NR2E3 ag-1	Jurkat NFkB inh	NR2E3 ag-2	697 NFkB inh	miR-122 sensor	FGF22 binding	NR2E3 ag conf	GAL4-VP16 luc
CCN(CC)S(=O)(=O)c1ccc(S(=O)(=O)Nc2c(C)nn(C)c2C)cc1	–	–	–	–	–	–	–	–
O=C(Nc1ccc(OC(F)(F)F)cc1)Nc1cccc([N+](=O)[O-])c1	–	–	94	–	–	·	99	88
CO[C@H]1CN(C)C(=O)c2ccc(NC(=O)Nc3cc(F)ccc3F)cc2OC[C@H](C)NC[C@H]1C	·	·	·	·	–	–	·	·
C[C@@H]1CN([C@H](C)CO)C(=O)CCCn2cc(nn2)CO[C@H]1CN(C)Cc1ccc(C(F)(F)F)cc1	·	·	·	·	–	–	·	·
CN(CC(=O)NCCc1ccc(Cl)cc1)S(=O)(=O)c1ccc2c(c1)c(=O)n(C)c(=O)n2C	–	–	–	–	–	–	·	·
Cc1ccc(-n2nnnc2SCn2nnc3ccccc3c2=O)c(C)c1	–	–	92	–	–	·	89	72
CN(Cc1ccc(OC(F)F)cc1)C(=O)c1cccc(S(=O)(=O)N2CCN(Cc3ccccc3)CC2)c1	·	·	91	·	–	–	92	76
Cc1ccc(N=c2c([N+](=O)[O-])nn(-c3ccc4c(c3)OCCO4)n2O)cc1F	–	–	82	–	·	43	–	–
CN(C(=O)CSc1cc(C(=O)c2nccn2C)c2ccccc2n1)c1ccccc1	–	–	81	–	–	–	78	–
CCCNC(=O)C[C@H]1CC[C@H]2[C@H](COc3ccc(NC(=O)c4cccs4)cc3C(=O)N2C)O1	·	·	·	·	–	–	·	·
O=C1CCCN1c1ccc(S(=O)(=O)NCCOc2ccccc2)cc1	–	–	–	–	–	·	–	–
O=C(Nc1ccc(OC(F)F)cc1)Nc1cccc(C(F)(F)F)c1	–	–	–	–	–	·	–	–
S=c1[nH]nc(-c2cccc(Cl)c2)n1/N=C/c1ccc(-c2ccccc2Br)o1	–	–	–	–	–	–	·	·
CCCC#Cc1ccc([C@H]2[C@@H](C#N)N(C(=O)C3CC3)[C@@H]2CO)cc1	·	·	·	·	·	–	·	·
O=C(c1ccccn1)N1CCN(S(=O)(=O)c2ccc(F)cc2)CC1	–	–	–	–	·	–	·	·
COc1cccc(CNc2nc(NCC3CC3)nc3ccsc23)c1OC	·	·	–	·	·	–	·	·
CC(C)NC(=O)N(C)C[C@@H]1Oc2c(NS(=O)(=O)c3cccs3)cccc2C(=O)N([C@H](C)CO)C[C@@H]1C	·	·	·	·	–	·	·	·
Clc1ccc2c(NCc3ccco3)ncnc2c1	–	–	–	–	–	·	–	–
COc1ccc(-c2[nH]ncc2CN2CCC(C(=O)N3CCOCC3)CC2)c(F)c1	–	–	–	–	–	–	·	·
C=CCn1c(O)c(N=NC(=S)Nc2ccccc2C)c2cc(S(=O)(=O)N3CCOCC3)ccc21	–	–	–	–	–	–	–	–
CC(=O)Nc1cccc(NC(=O)Nc2ccc(C(C)=O)cc2)c1	–	–	–	–	–	·	·	·
COc1ccc(S(=O)(=O)N(C)C[C@@H]2OCCCC[C@H](C)Oc3ccc(NC(=O)c4ccccc4)cc3C(=O)N([C@@H](C)CO)C[C@H]2C)cc1	·	·	·	·	–	–	·	·
NC(=S)N/N=C/c1c(O)ccc2ccccc12	–	–	75	–	–	–	–	–
Cc1nc2ccccc2n1Cc1ccc(Br)cc1	–	–	84.2	–	–	–	94.1	85.3
O=C(N=Nc1c(O)[nH]c2ccccc12)Nc1ccccc1	·	·	–	·	–	–	·	·
SMILES	NR2E3 ag-1	Jurkat NFkB inh	NR2E3 ag-2	697 NFkB inh	miR-122 sensor	FGF22 binding	NR2E3 ag conf	GAL4-VP16 luc
CCCN(CCC)c1nc(-c2ccccn2)nc2ccccc12	·	–	104	–	–	–	99	85
CC(C)CNc1ncnc2c1ncn2[C@H]1CN(Cc2ccc(-c3ccccc3)cc2)C[C@@H](CO)O1	·	·	–	·	–	–	89	–
CC(C)NC(=S)N/N=C/c1cc(Br)ccc1O	–	–	72	–	·	·	–	–
CC(C)Nc1ncnc2c1ncn2[C@H]1CN(Cc2ccc(-c3ccccc3)cc2)C[C@@H](CO)O1	·	·	73	·	–	–	–	–
CO[C@H]1CN(C)C(=O)c2ccc(NC(=O)C3CCCC3)cc2OC[C@H](C)NC[C@H]1C	·	·	·	·	–	–	·	·
CC1=Nc2ccccc2/C1=C/c1sc(=N)n(-c2nccs2)c1O	–	–	76	–	·	·	–	–
COc1cccc(CN(C)C(=O)c2cccc(S(=O)(=O)N3CCN(c4ccc(F)cc4)CC3)c2)c1OC	–	–	–	–	–	–	79	–
CCCC#Cc1cnc2c(c1)C(=O)N([C@H](C)CO)C[C@H](C)[C@@H](CN(C)C(=O)Nc1cccc(F)c1)O2	·	·	·	·	–	–	·	·
CC[C@@H](C(=O)[C@@H](C)[C@@H](O)[C@H](C)[C@@H]1O[C@@H]([C@@H](CC)C(=O)O)CC[C@@H]1C)[C@H]1O[C@]2(C=C[C@@H](O)[C@]3(CC[C@@](C)([C@H]4CC[C@](O)(CC)[C@H](C)O4)O3)O2)[C@H](C)C[C@@H]1C	·	·	102	·	–	–	100	84
CCCC(=O)Nc1ccc2c(c1)C(=O)N(C)C[C@H](OC)[C@@H](C)CN(C(=O)c1ccccn1)[C@@H](C)CO2	·	·	·	·	·	–	·	·
CCCOc1ccc(CN(CCC#N)C(=S)NC(=O)c2ccccc2)cc1	–	–	–	–	·	·	–	–
CCOC(=O)c1ccc(S(=O)(=O)NNS(=O)(=O)c2ccc(C)cc2)cc1	–	–	–	–	–	–	·	·
C[C@@H]1CN([C@@H](C)CO)S(=O)(=O)c2ccc(C#CC3CC3)cc2O[C@@H]1CN(C)Cc1cccnc1	·	·	·	·	–	–	·	·
CCC(=O)N(C)C[C@H]1Oc2cc(/C=C/c3ccccc3)ccc2S(=O)(=O)N([C@@H](C)CO)C[C@H]1C	·	·	·	·	–	–	·	·
Cc1ccc(-n2nc3c(=O)n(C(C)C(=O)NCCC4=CCCCC4)nc(C)c3c2C)cc1 (centres undefined)	–	–	–	–	–	–	–	–
Cc1cc(C)cc(N=c2c([N+](=O)[O-])nn(-c3ccc4c(c3)OCCO4)n2O)c1	–	–	–	–	–	–	–	–
Brc1ccc(N/N=C(/N=Nc2nn[nH]n2)c2ccccc2)cc1	–	–	72	–	·	–	94	–
CNc1nc(NCc2cccc(OC)c2)c2sccc2n1	·	·	–	·	–	–	·	·

Bioassay records: PubChem, several laboratories
